pKi: −log10 of the molar value.
Key:
[1] = Cytotoxicity against human Raji cells assessed as cell viability at 10^-6 M; assay type: cell-based; conditions: read-out: Activity
[2] = Cytotoxicity against human Raji cells assessed as cell viability at 10^-7 M; assay type: cell-based; conditions: read-out: Activity
Human gammaherpesvirus 4 [3] = assay: Induction of EBV-early antigen expressed in human Raji cells at 10^-6 M after 48 hrs by immunofluorescence assay relative to control; assay type: organism-based; conditions: human gammaherpesvirus 4, raji, 1 µM
Procedure, shortened: (§1)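 Raji B-lymphoblastoid cells (5 × 10^5/mL) in RPMI 1640 with 10% FBS, with 4 mM sodium n-butyrate as synergist and test compound at 10^-7 or 10^-6 M (final DMSO 0.4%). Incubated 48 h at 37 °C under 5% CO2. Smears were stained by indirect immunofluorescence using NPC patient serum and FITC anti-human IgG. At least 500 cells counted; % EA-positive recorded; n = 3, SEM.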

Human gammaherpesvirus 4 [4] = assay: Induction of EBV-early antigen expressed in human Raji cells at 10^-7 M after 48 hrs by immunofluorescence assay relative to control; assay type: organism-based; conditions: human gammaherpesvirus 4, raji, 0.1 µM; procedure, shortened: as §1
PC-3 = assay: Growth inhibition of human PC3 cells after 48 hrs by sulforhodamine B assay; assay type: functional; conditions: PC-3, 48 h
Procedure, shortened: (§2)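 Yamori 39-line human cancer panel, NCI method with modifications. Cells plated in RPMI 1640 plus 5% FBS, attached overnight, then exposed 48 h to compound at 10^-8, 10^-7, 10^-6, 10^-5 and 10^-4 M. Sulforhodamine B staining read at 525 nm; % growth = 100[(T−T0)/(C−T0)] from duplicate-point averages, with T0 the time-zero absorbance. GI50 is the concentration giving 50.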

DU-145 = assay: Growth inhibition of human DU145 cells after 48 hrs by sulforhodamine B assay; assay type: functional; conditions: DU-145, 48 h; procedure, shortened: as §2
MKN-74 = assay: Growth inhibition of human MKN74 cells after 48 hrs by sulforhodamine B assay; assay type: functional; conditions: MKN-74, 48 h; procedure, shortened: as §2
MKN-28 = assay: Growth inhibition of human MKN28 cells after 48 hrs by sulforhodamine B assay; assay type: functional; conditions: MKN-28, 48 h; procedure, shortened: as §2
MKN-45 = assay: Growth inhibition of human MKN45 cells after 48 hrs by sulforhodamine B assay; assay type: functional; conditions: MKN-45, 48 h; procedure, shortened: as §2
MKN-7 = assay: Growth inhibition of human MKN7 cells after 48 hrs by sulforhodamine B assay; assay type: functional; conditions: MKN-7, 48 h; procedure, shortened: as §2
St-4 = assay: Growth inhibition of human St-4 cells after 48 hrs by sulforhodamine B assay; assay type: functional; conditions: St-4, 48 h; procedure, shortened: as §2
[5] = Growth inhibition of human MKN1 cells after 48 hrs by sulforhodamine B assay; assay type: functional; conditions: MKN-1, 48 h; procedure, shortened: as §2
[6] = Growth inhibition of human RXF631L cells after 48 hrs by sulforhodamine B assay; assay type: functional; conditions: RXF 631, 48 h; procedure, shortened: as §2
ACHN = assay: Growth inhibition of human ACHN cells after 48 hrs by sulforhodamine B assay; assay type: functional; procedure, shortened: as §2
OVCAR-8 = assay: Growth inhibition of human OVCAR8 cells after 48 hrs by sulforhodamine B assay; assay type: functional; conditions: OVCAR-8, 48 h; procedure, shortened: as §2
SK-OV-3 = assay: Growth inhibition of human SKOV3 cells after 48 hrs by sulforhodamine B assay; assay type: functional; conditions: SK-OV-3, 48 h; procedure, shortened: as §2
OVCAR-5 = assay: Growth inhibition of human OVCAR5 cells after 48 hrs by sulforhodamine B assay; assay type: functional; conditions: OVCAR-5, 48 h; procedure, shortened: as §2
OVCAR-3 = assay: Growth inhibition of human OVCAR3 cells after 48 hrs by sulforhodamine B assay; assay type: functional; conditions: OVCAR-3, 48 h; procedure, shortened: as §2
OVCAR-4 = assay: Growth inhibition of human OVCAR4 cells after 48 hrs by sulforhodamine B assay; assay type: functional; conditions: OVCAR-4, 48 h; procedure, shortened: as §2
DMS-114 = assay: Growth inhibition of human DMS114 cells after 48 hrs by sulforhodamine B assay; assay type: functional; conditions: DMS-114, 48 h; procedure, shortened: as §2
LOX IMVI = assay: Growth inhibition of human LOXIMVI cells after 48 hrs by sulforhodamine B assay; assay type: functional; procedure, shortened: as §2
A549 = assay: Growth inhibition of human A549 cells after 48 hrs by sulforhodamine B assay; assay type: functional; conditions: A549, 48 h; procedure, shortened: as §2
DMS-273 = assay: Growth inhibition of human DMS273 cells after 48 hrs by sulforhodamine B assay; assay type: functional; conditions: DMS-273, 48 h; procedure, shortened: as §2
NCI-H460 = assay: Growth inhibition of human NCI-H460 cells after 48 hrs by sulforhodamine B assay; assay type: functional; conditions: NCI-H460, 48 h; procedure, shortened: as §2
NCI-H226 = assay: Growth inhibition of human NCI-H226 cells after 48 hrs by sulforhodamine B assay; assay type: functional; conditions: NCI-H226, 48 h; procedure, shortened: as §2
NCI-H522 = assay: Growth inhibition of human NCI-H522 cells after 48 hrs by sulforhodamine B assay; assay type: functional; conditions: NCI-H522, 48 h; procedure, shortened: as §2
HCT-116 = assay: Growth inhibition of human HCT116 cells after 48 hrs by sulforhodamine B assay; assay type: functional; conditions: HCT-116, 48 h; procedure, shortened: as §2
NCI-H23 = assay: Growth inhibition of human NCI-H23 cells after 48 hrs by sulforhodamine B assay; assay type: functional; conditions: NCI-H23, 48 h; procedure, shortened: as §2
HCT-15 = assay: Growth inhibition of human HCT15 cells after 48 hrs by sulforhodamine B assay; assay type: functional; conditions: HCT-15, 48 h; procedure, shortened: as §2
KM12 = assay: Growth inhibition of human KM12 cells after 48 hrs by sulforhodamine B assay; assay type: functional; conditions: KM12, 48 h; procedure, shortened: as §2
HT-29 = assay: Growth inhibition of human HT-29 cells after 48 hrs by sulforhodamine B assay; assay type: functional; conditions: HT-29, 48 h; procedure, shortened: as §2
SNB-78 = assay: Growth inhibition of human SNB78 cells after 48 hrs by sulforhodamine B assay; assay type: functional; conditions: SNB-78, 48 h; procedure, shortened: as §2
[7] = Growth inhibition of human HCC2998 cells after 48 hrs by sulforhodamine B assay; assay type: functional; conditions: HCC 2998, 48 h; procedure, shortened: as §2
SF-539 = assay: Growth inhibition of human SF539 cells after 48 hrs by sulforhodamine B assay; assay type: functional; conditions: SF-539, 48 h; procedure, shortened: as §2
SNB-75 = assay: Growth inhibition of human SNB75 cells after 48 hrs by sulforhodamine B assay; assay type: functional; conditions: SNB-75, 48 h; procedure, shortened: as §2
SF-295 = assay: Growth inhibition of human SF295 cells after 48 hrs by sulforhodamine B assay; assay type: functional; conditions: SF-295, 48 h; procedure, shortened: as §2
U-251 = assay: Growth inhibition of human U251 cells after 48 hrs by sulforhodamine B assay; assay type: functional; conditions: U-251, 48 h; procedure, shortened: as §2
SF-268 = assay: Growth inhibition of human SF268 cells after 48 hrs by sulforhodamine B assay; assay type: functional; conditions: SF-268, 48 h; procedure, shortened: as §2
MCF7 = assay: Growth inhibition of human MCF7 cells after 48 hrs by sulforhodamine B assay; assay type: functional; conditions: MCF7, 48 h; procedure, shortened: as §2
MDA-MB-231 = assay: Growth inhibition of human MDA-MB-231 cells after 48 hrs by sulforhodamine B assay; assay type: functional; conditions: MDA-MB-231, 48 h; procedure, shortened: as §2
[8] = Growth inhibition of human BSY1 cells after 48 hrs by sulforhodamine B assay; assay type: functional; conditions: BSY-1, 48 h; procedure, shortened: as §2
[9] = Growth inhibition of human HBC5 cells after 48 hrs by sulforhodamine B assay; assay type: functional; conditions: HBC5, 48 h; procedure, shortened: as §2
[10] = Growth inhibition of human HBC4 cells after 48 hrs by sulforhodamine B assay; assay type: functional; conditions: HBC4, 48 h; procedure, shortened: as §2
[11] = Octanol-water partition coefficient, log P of the compound by HPLC analysis; assay type: physicochemical
Procedure, shortened: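 log P was estimated from HPLC retention, with column dead time measured using unretained formamide.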

[12] = biological target: T1, Protein kinase C delta type (Homo sapiens, UniProt Q05655); assay: Inhibition of [3H]PDBu binding to PKCdelta-C1A domain peptide (unknown origin)
T1 sequence (Q05655 whole entry, the tested form may be a part): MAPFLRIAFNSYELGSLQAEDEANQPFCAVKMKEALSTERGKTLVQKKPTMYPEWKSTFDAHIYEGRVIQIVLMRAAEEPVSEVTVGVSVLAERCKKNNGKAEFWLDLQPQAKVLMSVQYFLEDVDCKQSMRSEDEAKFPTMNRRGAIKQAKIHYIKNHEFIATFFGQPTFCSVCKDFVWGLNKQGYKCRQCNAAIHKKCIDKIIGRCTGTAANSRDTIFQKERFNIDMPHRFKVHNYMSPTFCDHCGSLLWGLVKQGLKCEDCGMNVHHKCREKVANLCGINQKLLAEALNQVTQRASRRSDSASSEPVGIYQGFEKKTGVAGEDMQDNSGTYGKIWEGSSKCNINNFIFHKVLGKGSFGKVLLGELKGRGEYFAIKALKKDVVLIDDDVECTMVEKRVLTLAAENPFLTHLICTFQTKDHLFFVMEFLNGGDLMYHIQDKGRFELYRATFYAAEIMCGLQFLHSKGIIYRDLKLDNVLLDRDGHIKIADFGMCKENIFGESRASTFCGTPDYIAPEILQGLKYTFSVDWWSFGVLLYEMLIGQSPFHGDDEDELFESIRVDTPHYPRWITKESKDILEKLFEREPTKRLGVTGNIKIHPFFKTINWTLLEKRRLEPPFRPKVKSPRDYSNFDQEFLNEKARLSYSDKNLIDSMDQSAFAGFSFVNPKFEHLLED
Procedure, shortened: (§3)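 Competitive [3H]PDBu binding used 14 or 40 nM PKCδ C1 peptide and 20 nM [3H]PDBu (19.6 Ci/mmol), in 50 mM Tris-maleate (pH 7.4 at 4 °C) with 50 µg/mL phosphatidylserine, 3 mg/mL bovine γ-globulin and varied inhibitor concentrations. IC50 was taken as 50% inhibition of specific binding. Ki was derived by the Sharkey–Blumberg method.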

[13] = biological target: T1, Protein kinase C delta type; assay: Inhibition of [3H]PDBu binding to PKCdelta-C1B domain peptide (unknown origin); procedure, shortened: as §3

COc1cccc(CCCC[C@@H]2C[C@@H]3C[C@@]4(O[C@H](CCC4(C)C)CC(=O)O[C@@H](CO)CC(=O)O3)O2)c1
viability at 1 µM [1]: 60% | viability at 0.1 µM [2]: 60% | Activity (Human gammaherpesvirus 4 [3]): 5.2% | Activity (Human gammaherpesvirus 4 [4]): 2.6% | GI50 (PC-3): 12 µM | GI50 (DU-145): 13.8 µM | GI50 (MKN-74): 15.8 µM | GI50 (MKN-28): 15.1 µM | GI50 (MKN-45): 9.55 µM | GI50 (MKN-7): 19.1 µM | GI50 (St-4): 2.51 µM | GI50 [5]: 11.5 µM | GI50 [6]: 13.8 µM | GI50 (ACHN): 11.5 µM | GI50 (OVCAR-8): 17 µM | GI50 (SK-OV-3): 16.2 µM | GI50 (OVCAR-5): 13.5 µM | GI50 (OVCAR-3): 12.6 µM | GI50 (OVCAR-4): 15.8 µM | GI50 (DMS-114): 11 µM | GI50 (LOX IMVI): 11 µM | GI50 (A549): 4.9 µM | GI50 (DMS-273): 11 µM | GI50 (NCI-H460): 2.57 µM | GI50 (NCI-H226): 11.7 µM | GI50 (NCI-H522): 11.5 µM | GI50 (HCT-116): 13.5 µM | GI50 (NCI-H23): 13.5 µM | GI50 (HCT-15): 18.2 µM | GI50 (KM12): 13.8 µM | GI50 (HT-29): 11.2 µM | GI50 (SNB-78): 17.4 µM | GI50 [7]: 7.94 µM | GI50 (SF-539): 10 µM | GI50 (SNB-75): 14.5 µM | GI50 (SF-295): 10.2 µM | GI50 (U-251): 17 µM | GI50 (SF-268): 14.1 µM | GI50 (MCF7): 16.2 µM | GI50 (MDA-MB-231): 6.61 µM | GI50 [8]: 13.8 µM | GI50 [9]: 18.6 µM | GI50 [10]: 1.7 µM | logP [11]: 4.4 | pKi [12]: 6.48 | pKi [13]: 8.01

— ChEMBL document CHEMBL2380295, “Structure-activity studies on the side chain of a simplified analog of aplysiatoxin (aplog-1) with anti-proliferative activity” (Bioorg Med Chem, 2013)
